≈ marks a conversion by molar mass, not a printed value.
Key:
Plasma [1] = assay: Half life in healthy human plasma assessed as metabolite BAY 78-1788 Half life at 80 mg, po administered as four 20 mg immediate release tablets daily for 3 days during 10 hrs overnight fasting state measured after 3 day; format: ADME, organism-based; details: in vivo, 72 h
How it was run: (§1)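 Healthy Caucasian males took tablets once daily for 3 days with 240 ml water after a 10-h fast. Heparinised blood was drawn predose and at 0.25–14 h after the first and last doses. Plasma parent drug and metabolites M1–M3 were measured by LC/MS-MS (MRM, deuterated internal standard). Noncompartmental analysis gave Cmax observed, t1/2 = 0.693/kel and MRT = AUMC/AUC. Values are geometric means.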

Plasma [2] = assay: Ratio of AUC (0 to infinity) for metabolite BAY 78-1788 to AUC (0 to infinity) for compound in healthy human plasma at 80 mg, po administered as single dose for 3 days measured after 1 day; format: ADME, organism-based; details: in vivo, 24 h
How it was run: (§2)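 Healthy Caucasian men (8 active, 4 placebo per dose) dosed with tablets daily for 3 days after 10-h fast. Plasma sampled 0.25–14 h after first and last doses. Parent and metabolites M1–M3 measured by LC/MS-MS (200 µl plasma). Metabolic ratio is metabolite AUC0-∞ divided by parent AUC0-∞ (log-linear trapezoidal, extrapolated by last concentration/kel). First vs third dose compared by paired t test.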

Plasma [3] = assay: AUC in healthy human plasma assessed as metabolite BAY 78-1788 AUC at 40 mg, po administered as two 20 mg immediate release tablets daily for 3 days during 10 hrs overnight fasting state measured after 1 day; format: ADME, organism-based; set-up: dose 40 mg, time < 10 hr, route oral; details: in vivo
How it was run: (§3)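 Healthy Caucasian male volunteers took 40 mg (two 20-mg IR tablets) or 80 mg (four tablets) orally once daily for 3 days, with 240 ml water after a 10-h fast. Plasma was sampled predose to 14 h after the first and last doses. M1/M2/M3 were quantified by LC/MS-MS MRM against a D4-labelled internal standard. Cmax was read from observed data and AUC by log-linear trapezoidal rule, noncompartmental, geometric means.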

Plasma [4] = assay: Tmax in healthy human plasma assessed as metabolite BAY 78-1788 Tmax at 40 mg, po administered as two 20 mg immediate release tablets daily for 3 days during 10 hrs overnight fasting state measured after 1 day; format: ADME, organism-based; details: in vivo, 24 h
How it was run: (§4)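 Healthy Caucasian men (8 active, 4 placebo per dose) dosed with tablets daily for 3 days after 10-h fast. Lithium-heparin plasma sampled predose and 0.25–14 h after day-1 and day-3 doses, stored frozen. Parent and M1–M3 quantified by LC/MS-MS in positive-ion MRM. Tmax taken directly from observed individual data.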

Plasma [5] = assay: AUC in healthy human plasma assessed as metabolite BAY 78-1788 AUC at 80 mg, po administered as four 20 mg immediate release tablets daily for 3 days during 10 hrs overnight fasting state measured after 1 day; format: ADME, organism-based; set-up: dose 80 mg, time < 10 hr, route oral; details: in vivo; how it was run: as §3
Plasma [6] = assay: Cmax in healthy human plasma assessed as metabolite BAY 78-1788 Cmax at 80 mg, po administered as four 20 mg immediate release tablets daily for 3 days during 10 hrs overnight fasting state measured after 1 day; format: ADME, organism-based; set-up: dose 80 mg, route oral; details: in vivo, 24 h; how it was run: as §1
Plasma [7] = assay: Tmax in healthy human plasma assessed as metabolite BAY 78-1788 Tmax at 80 mg, po administered as four 20 mg immediate release tablets daily for 3 days during 10 hrs overnight fasting state measured after 3 day; format: ADME, organism-based; details: in vivo, 72 h; how it was run: as §4
Plasma [8] = assay: Ratio of AUC (0 to infinity) for metabolite BAY 78-1788 to AUC (0 to infinity) for compound in healthy human plasma at 80 mg, po administered as single dose for 3 days measured after 3 days; format: ADME, organism-based; details: in vivo, 72 h; how it was run: as §2
Plasma [9] = assay: Tmax in healthy human plasma assessed as metabolite BAY 78-1788 Tmax at 80 mg, po administered as four 20 mg immediate release tablets daily for 3 days during 10 hrs overnight fasting state measured after 1 day; format: ADME, organism-based; details: in vivo, 24 h; how it was run: as §4
Plasma [10] = assay: Ratio of AUC (0 to infinity) for metabolite BAY 78-1788 to AUC (0 to infinity) for compound in healthy human plasma at 40 mg, po administered as single dose for 3 days measured after 1 day; format: ADME, organism-based; details: in vivo, 24 h; how it was run: as §2
Plasma [11] = assay: Cmax in healthy human plasma assessed as metabolite BAY 78-1788 Cmax at 40 mg, po administered as two 20 mg immediate release tablets daily for 3 days during 10 hrs overnight fasting state measured after 3 day; format: ADME, organism-based; set-up: dose 40 mg, route oral; details: in vivo, 72 h; how it was run: as §1
Plasma [12] = assay: Tmax in healthy human plasma assessed as metabolite BAY 78-1788 Tmax at 40 mg, po administered as two 20 mg immediate release tablets daily for 3 days during 10 hrs overnight fasting state measured after 3 day; format: ADME, organism-based; details: in vivo, 72 h; how it was run: as §4
Plasma [13] = assay: Cmax in healthy human plasma assessed as metabolite BAY 78-1788 Cmax at 80 mg, po administered as single ascending doses during 10 hrs overnight fasting state; format: ADME, organism-based; set-up: dose 80 mg, route oral; details: in vivo
How it was run: (§5)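 Healthy Caucasian male volunteers, single oral dose with 240 ml water after a 10-h overnight fast. Heparinised venous blood was drawn predose and at 0.25–14 h. Plasma was stored frozen. Parent drug and metabolites M1–M3 were measured by LC/MS-MS (MRM, deuterated internal standard). Noncompartmental analysis gave Cmax observed, t1/2 = 0.693/kel (terminal regression) and MRT = AUMC/AUC. Values are geometric means.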

Plasma [14] = assay: Half life in healthy human plasma assessed as metabolite BAY 78-1788 Half life at 80 mg, po administered as four 20 mg immediate release tablets daily for 3 days during 10 hrs overnight fasting state measured after 1 day; format: ADME, organism-based; details: in vivo, 24 h; how it was run: as §1
Plasma [15] = assay: Ratio of AUC (0 to infinity) for metabolite BAY 78-1788 to AUC (0 to infinity) for compound in healthy human plasma at 40 mg, po administered as single dose for 3 days measured after 3 days; format: ADME, organism-based; details: in vivo, 72 h; how it was run: as §2
Plasmodium falciparum = assay: Antimalarial activity against Plasmodium falciparum K1 in human plasma assessed as inhibition of hypoxanthine uptake by intraerythrocytic malaria parasites by hypoxanthine incorporation assay; format: functional, organism-based
How it was run: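 K1 or TM90-C2A parasites were sorbitol-synchronized and cultured in RPMI 1640. Drug was diluted in drug-free human serum (0.04–40 ng/ml) or subject plasma was diluted twofold (8–8,192). Parasites were added at 2% hematocrit, 1% parasitemia (>95% rings), and [3H]hypoxanthine uptake was measured over 48 h. IC50 or ID50 came from concentration or dilution-response curves. Equivalent concentration = ID50 × IC50.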

Plasma [16] = assay: Half life in healthy human plasma assessed as metabolite BAY 78-1788 Half life at 40 mg, po administered as two 20 mg immediate release tablets daily for 3 days during 10 hrs overnight fasting state measured after 3 day; format: ADME, organism-based; details: in vivo, 72 h; how it was run: as §1
Plasma [17] = assay: Cmax in healthy human plasma assessed as metabolite BAY 78-1788 Cmax at 80 mg, po administered as four 20 mg immediate release tablets daily for 3 days during 10 hrs overnight fasting state measured after 3 day; format: ADME, organism-based; set-up: dose 80 mg, route oral; details: in vivo, 72 h; how it was run: as §1
Plasma [18] = assay: Half-life in healthy human plasma assessed as metabolite BAY 78-1788 half-life at 80 mg, po administered as single ascending doses during 10 hrs overnight fasting state; format: ADME, organism-based; details: in vivo; how it was run: as §5
Plasma [19] = assay: Cmax in healthy human plasma assessed as metabolite BAY 78-1788 Cmax at 40 mg, po administered as two 20 mg immediate release tablets daily for 3 days during 10 hrs overnight fasting state measured after 1 day; format: ADME, organism-based; set-up: dose 40 mg, route oral; details: in vivo, 24 h; how it was run: as §3
Plasma [20] = assay: AUC in healthy human plasma assessed as metabolite BAY 78-1788 AUC at 40 mg, po administered as two 20 mg immediate release tablets daily for 3 days during 10 hrs overnight fasting state measured after 3 day; format: ADME, organism-based; set-up: dose 40 mg, time < 10 hr, route oral; details: in vivo; how it was run: as §3
Plasma [21] = assay: Half life in healthy human plasma assessed as metabolite BAY 78-1788 Half life at 40 mg, po administered as two 20 mg immediate release tablets daily for 3 days during 10 hrs overnight fasting state measured after 1 day; format: ADME, organism-based; details: in vivo; how it was run: as §1
Plasma [22] = assay: AUC (0 to infinity) in healthy human plasma assessed as metabolite BAY 78-1788 AUC (0 to infinity) at 80 mg, po administered as single ascending doses during 10 hrs overnight fasting state; format: ADME, organism-based; set-up: dose 80 mg, time infinity, route oral; details: in vivo
How it was run: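 Healthy Caucasian male volunteers, single oral dose of 80 mg as four 20-mg immediate-release tablets, taken with 240 ml water after a 10-h overnight fast. Lithium-heparin venous blood was drawn predose and at 0.25–14 h, and plasma was stored frozen. Metabolites M1/M2/M3 were measured by LC/MS-MS (positive-ion MRM, deuterated internal standard). Noncompartmental analysis, AUC by log-linear trapezoidal rule extrapolated to infinity (Clast/kel), geometric means.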

Plasma [23] = assay: AUC in healthy human plasma assessed as metabolite BAY 78-1788 AUC at 80 mg, po administered as four 20 mg immediate release tablets daily for 3 days during 10 hrs overnight fasting state measured after 3 day; format: ADME, organism-based; set-up: dose 80 mg, time < 10 hr, route oral; details: in vivo; how it was run: as §3

C[C@H]1[C@H](N2CCS(=O)(=O)CC2)O[C@@H]2O[C@]3(C)C[C@H](O)[C@H]4[C@H](C)CC[C@@H]1[C@@]24OO3
t1/2 (Plasma [1]): 1.44 h | Ratio (Plasma [2]): 0.91 | AUC (Plasma [3]): 117.3 ng·h/mL | Tmax (Plasma [4]): 1.75 h | AUC (Plasma [5]): 302.4 ng·h/mL | Cmax (Plasma [6]): 87.2 ng/mL | Tmax (Plasma [7]): 2.5 h | Ratio (Plasma [8]): 0.82 | Tmax (Plasma [9]): 2 h | Ratio (Plasma [10]): 0.71 | Cmax (Plasma [11]): 36.4 ng/mL | Tmax (Plasma [12]): 2 h | Cmax (Plasma [13]): 108.9 ng/mL | t1/2 (Plasma [14]): 1.59 h | Ratio (Plasma [15]): 0.65 | IC50 (Plasmodium falciparum): 0.0257 µg/mL (≈ 0.0616 µM) | t1/2 (Plasma [16]): 1.28 h | Cmax (Plasma [17]): 66.5 ng/mL | t1/2 (Plasma [18]): 1.36 h | Cmax (Plasma [19]): 40.6 ng/mL | AUC (Plasma [20]): 115.1 ng·h/mL | t1/2 (Plasma [21]): 1.31 h | AUC (Plasma [22]): 379.9 ng·h/mL | AUC (Plasma [23]): 263 ng·h/mL

Reference: ChEMBL document CHEMBL1671864, “First assessment in humans of the safety, tolerability, pharmacokinetics, and ex vivo pharmacodynamic antimalarial activity of the new artemisinin derivative artemisone” (Antimicrob Agents Chemother, 2008)
